Data as given in publication PMC3082041 (Cancer Chemotherapy and Pharmacology, 2010).

Assays:
[1] = system: patients with advanced solid tumors; experiment: Phase I dose escalation, drug-related adverse events; format: in vivo, human (Japanese patients)
Outline: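 Open, non-randomised escalation in three-patient cohorts at 200, 400, 800 and 1,200 mg/m2 oral bid. Tablets taken >2 h after breakfast and supper for 28 consecutive days, with a single dose on day 1. Toxicity graded weekly by NCI-CTC v2.0. DLT: grade 3/4 non-haematologic or grade 4 haematologic toxicity. MTD: DLT in >33% within 4 weeks.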

advanced solid tumors = experiment: Antitumor effect; format: in vivo, human (Japanese patients)
Outline: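 Tumours measured before treatment and at 4 weeks, scored by Japan Society for Cancer Therapy (WHO-based) criteria. PR: ≥50% shrinkage held ≥4 weeks. NC: <50% shrinkage or ≤25% enlargement held ≥4 weeks. PD: ≥25% enlargement or new lesions. Tumour-type-related markers measured before therapy. Patients with progression were taken off study.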

[2] = system: plasma VEGF, E-selectin, tPA, VCAM-1, PAI-1, urine VEGF; experiment: Angiogenesis-related biomarkers in plasma and urine; format: in vivo, human (Japanese patients); conditions: 14 patients
tumor xenograft explants = conditions: athymic mice, many types of tumor; cited from earlier work
[3] = 200 mg/m^2 bid (N = 3), G1, 28-days administration
[4] = 400 mg/m^2 bid (N = 3), G1, 28-days administration
[5] = 400 mg/m^2 bid (N = 3), G2, 28-days administration
[6] = 800 mg/m^2 bid (N = 6), G1, 28-days administration
[7] = 800 mg/m^2 bid (N = 6), G2, 28-days administration
[8] = 800 mg/m^2 bid (N = 6), G3, 28-days administration
[9] = 1,200 mg/m^2 bid (N = 3), G1, 28-days administration
[10] = 1,200 mg/m^2 bid (N = 3), G2, 28-days administration
[11] = Total, all dose levels (N = 15), 28-days administration

With `Cc1[nH]c(/C=C2\C(=O)Nc3ccccc32)c(C)c1CCC(=O)O` [TSU-68, (Z)-3-[2,4-dimethyl-5-(2-oxo-1,2-dihydro-indol-3-ylidenemethyl)-1H-pyrrol-3-yl]-propionic acid] the “Alanine aminotransferase increased, number of patients” value [1, 3] was 1, the “Alkaline phosphatase increased, number of patients” value (“Alkaline phosphatase increased” below) [1, 3] was 1 and the “Diarrhea, number of patients” value [1, 3] was 3. For the same compound, the “Face edema, number of patients” value [1, 3] was 1, the “Fatigue, number of patients” value [1, 3] was 1 and the “Nausea, number of patients” value [1, 3] was 1. The “Upper abdominal pain, number of patients” value [1, 3] was 1, the “Urine discoloration, number of patients” value [1, 3] was 3 and the “Chest pain, number of patients” value ([1]; 200 mg/m^2 bid (N = 3), G2, 28-days administration) was 1. The “Alkaline phosphatase increased” value [1, 4] was 1, the “Chest pain, number of patients” value [1, 4] was 1 and the “Diarrhea, number of patients” value [1, 4] was 1. For the same compound, the “Face edema, number of patients” value [1, 4] was 1, the “Fatigue, number of patients” value [1, 4] was 1 and the “Feces discolored, number of patients” value [1, 4] was 1. The “Urine discoloration, number of patients” value [1, 4] was 3, the “Albumin decreased, number of patients” value [1, 5] was 1 and the “Upper abdominal pain, number of patients” value [1, 5] was 1. The “Abdominal pain, number of patients” value [1, 6] was 2, the “Alanine aminotransferase increased, number of patients” value [1, 6] was 2 and the “Albumin decreased, number of patients” value [1, 6] was 4. The “Alkaline phosphatase increased” value [1, 6] was 3, the “Anorexia, number of patients” value [1, 6] was 3 and the “Diarrhea, number of patients” value [1, 6] was 2. For the same compound, the “Face edema, number of patients” value [1, 6] was 1, the “Fatigue, number of patients” value [1, 6] was 3 and the “Feces discolored, number of patients” value [1, 6] was 6. The “Nausea, number of patients” value [1, 6] was 2, the “Total protein decreased, number of patients” value [1, 6] was 3 and the “Urine discoloration, number of patients” value [1, 6] was 6. For the same compound, the “Vomiting, number of patients” value [1, 6] was 2, the “Abdominal pain, number of patients” value [1, 7] was 1 and the “Anorexia, number of patients” value [1, 7] was 1. For the same compound, the “Diarrhea, number of patients” value [1, 7] was 2, the “Fatigue, number of patients” value [1, 7] was 1 and the “Anemia, number of patients” value [1, 8] was 1. For the same compound, the “Arrhythmia, number of patients” value [1, 8] was 1, the “Thrombocytopenia, number of patients” value [1, 8] was 1 and the “Abdominal pain, number of patients” value [1, 9] was 1. For the same compound, the “Alkaline phosphatase increased” value [1, 9] was 1, the “Anorexia, number of patients” value [1, 9] was 2 and the “Chest pain, number of patients” value [1, 9] was 1. For the same compound, the “Diarrhea, number of patients” value [1, 9] was 1, the “Face edema, number of patients” value [1, 9] was 2 and the “Fatigue, number of patients” value [1, 9] was 2. The “Feces discolored, number of patients” value [1, 9] was 3, the “Upper abdominal pain, number of patients” value [1, 9] was 2 and the “Urine discoloration, number of patients” value [1, 9] was 3. The “Abdominal pain, number of patients” value [1, 10] was 1, the “Albumin decreased, number of patients” value [1, 10] was 1 and the “Anorexia, number of patients” value [1, 10] was 1. The “Diarrhea, number of patients” value [1, 10] was 1, the “Fatigue, number of patients” value [1, 10] was 1 and the “Nausea, number of patients” value [1, 10] was 1. For the same compound, the “Vomiting, number of patients” value [1, 10] was 1, the “Abdominal pain, number of patients” value ([1]; Total (N = 5), after 28 days) was 1 and the “Abdominal pain, patients (%)” value ([1]; Total (N = 5), after 28 days) was “(20) %”. The “Alanine aminotransferase increased, number of patients” value ([1]; Total (N = 5), after 28 days) was 3, the “Alkaline phosphatase increased” value ([1]; Total (N = 5), after 28 days) was 2 and the “Anorexia, number of patients” value ([1]; Total (N = 5), after 28 days) was 1. The “Anorexia, patients (%)” value ([1]; Total (N = 5), after 28 days) was “(20) %”, the “Arrhythmia, number of patients” value ([1]; Total (N = 5), after 28 days) was 1 and the “Arrhythmia, patients (%)” value ([1]; Total (N = 5), after 28 days) was “(20) %”. For the same compound, the “Chest pain, number of patients” value ([1]; Total (N = 5), after 28 days) was 2, the “Diarrhea, number of patients” value ([1]; Total (N = 5), after 28 days) was 3 and the “Face edema, number of patients” value ([1]; Total (N = 5), after 28 days) was 3. The “Fatigue, number of patients” value ([1]; Total (N = 5), after 28 days) was 4, the “Fatigue, patients (%)” value ([1]; Total (N = 5), after 28 days) was “(80) %” and the “Feces discolored, number of patients” value ([1]; Total (N = 5), after 28 days) was 4. The “Feces discolored, patients (%)” value ([1]; Total (N = 5), after 28 days) was “(80) %”, the “Nausea, number of patients” value ([1]; Total (N = 5), after 28 days) was 1 and the “Nausea, patients (%)” value ([1]; Total (N = 5), after 28 days) was “(20) %”. For the same compound, the “Urine discoloration, number of patients” value ([1]; Total (N = 5), after 28 days) was 5, the “Urine discoloration, patients (%)” value ([1]; Total (N = 5), after 28 days) was “(100) %” and the “Vomiting, number of patients” value ([1]; Total (N = 5), after 28 days) was 1. For the same compound, the “Vomiting, patients (%)” value ([1]; Total (N = 5), after 28 days) was “(20) %”, the “Abdominal pain, number of patients” value [1, 11] was 5 and the “Abdominal pain, patients (%)” value [1, 11] was “(33) %”. For the same compound, the “Alanine aminotransferase increased, number of patients” value [1, 11] was 3, the “Alanine aminotransferase increased, patients (%)” value [1, 11] was “(20) %” and the “Albumin decreased, number of patients” value [1, 11] was 6. The “Alkaline phosphatase increased” value [1, 11] was 6, the “Anemia, number of patients” value [1, 11] was 1 and the “Arrhythmia, number of patients” value [1, 11] was 1. For the same compound, the “Chest pain, number of patients” value [1, 11] was 3, the “Chest pain, patients (%)” value [1, 11] was “(20) %” and the “Face edema, number of patients” value [1, 11] was 5. For the same compound, the “Face edema, patients (%)” value [1, 11] was “(33) %”, the “Fatigue, number of patients” value [1, 11] was 9 and the “Nausea, number of patients” value [1, 11] was 4. The “Thrombocytopenia, number of patients” value [1, 11] was 1, the “Total protein decreased, number of patients” value [1, 11] was 3 and the “Total protein decreased, patients (%)” value [1, 11] was “(20) %”. The “Upper abdominal pain, number of patients” value [1, 11] was 4, the “Urine discoloration, number of patients” value [1, 11] was 15 and the “Urine discoloration, patients (%)” value [1, 11] was “(100) %”. The “Vomiting, number of patients” value [1, 11] was 3, the “Vomiting, patients (%)” value [1, 11] was “(20) %” and the “recommended dose for further studies” value ([1]; continuous oral bid between meals) was “less than 800 mg/m^2 bid”. The “tolerable dose for continuing treatment” value ([1]; oral bid between meals) was no more than 800 mg/m^2 bid, the “acceptable dosage level in daily administration” value ([1]; oral, between meals, estimated) was 800 mg/m^2 bid and the “partial or complete responses” value (advanced solid tumors; 15 patients, 200-1,200 mg/m^2 bid) was “No partial or complete responses were seen”. For the same compound, the “patients with stable disease” value (advanced solid tumors; non-small cell lung cancer 2, thymoma 1, peritoneal sarcoma 1) was “Four”, the “change of plasma VEGF, E-selectin, tPA and VCAM-1” value [2] was “not changed substantially” and the “PAI-1, increase over the baseline” value ([2]; average) was “more than 20%”. For the same compound, the “urine VEGF, increase over the baseline” value ([2]; average) was “more than 20%”, the “PAI-1, average after treatment” value ([2]; baseline 24.3 ± 6.7 ng/ml) was 29.5 ± 11.3 ng/mL and the “urine VEGF, average after treatment” value ([2]; baseline 96.6 ± 62.4 pg/ml) was 132.1 ± 93.6 pg/mL. For the same compound, the “antitumor activity against tumor xenograft explants” value (tumor xenograft explants) was “significant antitumor activity”.
